From publication PMC8856734 (Journal of medicinal chemistry, 2021)
Blank lines part the entries; values can stand above or below the compound they belong to.

Experiments:
[1] = biological target: T1, CBP bromodomain (Homo sapiens, UniProt Q92793); test: CBP AlphaScreen assay with biotinylated small molecule probe compound C; type: binding; settings: for loss in inhibitory activity against CBP: other warheads in place of 3,5-dimethylisoxazole; for loss in CBP inhibitory activity: compared to compound 23
[2] = system: IRF4/MYC axis; test: Immunoblot of MYC and IRF4 in MM.1S cells; type: cell-based; settings: 24 h, 2.5 μM
Method in brief: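 MM.1S cells exposed 24 h to DMSO or 2.5 μM of test compounds (CBP/EP300-selective and BRD4-selective). Lysates immunoblotted for MYC and IRF4, with β-actin as loading control.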

[3] = system: MYC expression level; test: Immunoblot of MYC in MOLM13 cells; type: cell-based; settings: 2 h
Method in brief: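 MOLM13 cells seeded in 6-well plates at 1×10^6 cells/well and treated 2 h with DMSO or 3.0 μM test compound or reference CBP inhibitor. Protein extracted in RIPA plus protease inhibitor cocktail, run on Bis-Tris gels, wet-transferred to PVDF. Probed for MYC, β-actin, H3 and H3K27ac with IRDye secondaries.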

[4] = biological target: T1, CBP bromodomain; test: Differential scanning fluorometry; type: binding; settings: for DSF selectivity: CBP and EP300 versus BRD4 BD1, compared with CBP30
[5] = system: H3K27ac level; test: Immunoblot of H3K27ac in MOLM13 cells; type: cell-based; settings: 2 h
[6] = system: multiple myeloma lines; test: Cell viability, multiple myeloma lines; type: cell-based; settings: 5-day incubation
Method in brief: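 Cells seeded at 500/well in 384-well plates; serially pre-diluted test compound added by pin transfer (100 nl). Viability read by CellTiter-Glo luminescence after 5-day incubation. Data normalized to DMSO control; IC50 from nonlinear regression curve fit.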

[7] = system: MOLM13 cells; test: CellTiter-Glo cell viability, MOLM13; type: cell-based; settings: 5 day, ATP-dependent luminescence
Method in brief: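 MOLM13 cells seeded at 500/well in 384-well plates, given serially pre-diluted test compound or reference CBP inhibitor by pin transfer; 5-day incubation, then ATP-dependent luminescence (CellTiter-Glo).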

[8] = system: 34 bromodomains; test: BROMOSCAN profiling against 34 bromodomains; type: binding; settings: 1 μM compound concentration
[9] = biological target: T2, BRD4 BD1 (Homo sapiens, UniProt O60885); test: BRD4 AlphaScreen assay with biotinylated JQ1; type: binding
[10] = system: CBP; settings: read-out: CBP IC50; cited from earlier work
[11] = biological target: T3, EP300 (P300) bromodomain (Homo sapiens, UniProt Q09472); test: Differential scanning fluorometry; type: binding; settings: temperature shift
T3 sequence (Q09472 1049-1156 limits assumed): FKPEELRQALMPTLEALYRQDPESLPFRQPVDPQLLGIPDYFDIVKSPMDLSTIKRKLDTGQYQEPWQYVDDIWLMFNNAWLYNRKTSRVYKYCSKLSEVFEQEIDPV

[12] = biological target: T2, BRD4 BD1; test: Differential scanning fluorometry; type: binding; settings: temperature shift

T1 sequence (Q92793 1085-1192 limits assumed): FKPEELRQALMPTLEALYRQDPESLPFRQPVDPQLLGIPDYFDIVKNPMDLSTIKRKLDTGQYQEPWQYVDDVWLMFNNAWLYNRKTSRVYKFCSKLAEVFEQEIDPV

loss in inhibitory activity against CBP [1]: greater than 10 fold
SMILES: Cc1noc2cc(-c3ccn4c(NC5CCCCC5)c(CCc5ccccc5)nc4c3)ccc12 [Compound 11]
IRF4/MYC axis perturbation [2]: not with BRD4 inhibitor

decrease in CBP inhibitory potency ([1]; compared to compound 16): > 5 fold
SMILES: COc1ccc(CCc2nc3cc(-c4c(C)noc4C)ccn3c2NC(C)(C)C)cc1 [Compound 18]

more potent against CBP ([1]; compared to compound 16): 2 fold
SMILES: COc1ccc(CCc2nc3cc(-c4c(C)noc4C)ccn3c2NC2CCCCC2)cc1Cl [Compound 23, 2-(3-chloro-4-methoxyphenethyl)-N-cyclohexyl-7-(3,5-dimethylisoxazol-4-yl)imidazo[1,2-a]pyridin-3-amine]
MYC level [3]: caused MYC depletion
DSF selectivity [4]: greater selectivity than the known inhibitor, CBP30
IRF4/MYC axis perturbation [2]: perturbed
H3K27ac level [5]: reduced the H3K27ac level similar to CBP30
MM cell growth inhibition [6]: IC50 values similar to CBP30
MOLM13 cell growth inhibition [7]: IC50 values similar to CBP30
BROMOSCAN binding and selectivity [8]: better binding and selectivity compared to compound 7 and 16

decrease in CBP inhibitory potency ([1]; compared to compound 16): 10 fold
SMILES: COc1ccc(CCc2nc3cc(-c4c(C)noc4C)ccn3c2NCc2ccccc2)cc1 [Compound 21]

decrease in CBP inhibitory potency ([1]; compared to compound 16): > 5 fold
SMILES: Cc1noc(C)c1-c1ccn2c(NC(C)(C)C)c(CCc3ccccc3)nc2c1 [Compound 13, N-(tert-butyl)-7-(3,5-dimethylisoxazol-4-yl)-2-phenethylimidazo[1,2-a]pyridin-3-amine]

decrease in CBP inhibitory potency ([1]; compared to compound 16): ~ 4 fold
SMILES: CCCOc1ccc(CCc2nc3cc(-c4c(C)noc4C)ccn3c2NC2CCCCC2)cc1 [Compound 20]

decrease in CBP inhibitory potency ([1]; compared to compound 16): ~2 fold
SMILES: COc1ccc(CCc2nc3cc(-c4c(C)noc4C)ccn3c2NCCN2CCOCC2)cc1 [Compound 15]

decrease in CBP inhibitory potency ([1]; compared to compound 16): > 5 fold
SMILES: COc1ccc(CCc2nc3cc(-c4c(C)noc4C)ccn3c2NC23CC4CC(CC(C4)C2)C3)cc1 [Compound 14, N-((3s,5s,7s)-adamantan-1-yl)-7-(3,5-dimethylisoxazol-4-yl)-2-(4-methoxyphenethyl)imidazo[1,2-a]pyridin-3-amine]

loss in inhibitory activity against CBP [1]: greater than 10 fold
SMILES: Cc1[nH]nc2cc(-c3ccn4c(NC5CCCCC5)c(CCc5ccccc5)nc4c3)ccc12 [Compound 10]
IRF4/MYC axis perturbation [2]: not with BRD4 inhibitor

The remaining lines, values behind:

SMILES: COc1ccc(CCc2nc3cc(-c4c(C)noc4C)ccn3c2NCc2ccc(Cl)cc2)cc1 [Compound 22]
decrease in CBP inhibitory potency ([1]; compared to compound 16): 10 fold

SMILES: CN1Cc2cc(-c3ccn4c(NC5CCCCC5)c(CCc5ccccc5)nc4c3)ccc2NC1=O [Compound 9]
loss in inhibitory activity against CBP [1]: greater than 10 fold

SMILES: COc1ccc(CCc2nc3cc(-c4c(C)noc4C)ccc3n2C[C@H](C)N2CCOCC2)cc1Cl [CBP30, reference compound]
IRF4/MYC axis perturbation [2]: perturbed
IC50 [9]: 10.1 ± 0.55 µM

SMILES: COc1ccc(CCc2nc3cc(-c4c(C)noc4C)ccn3c2NC(C)C)cc1OC [Compound 33, 2-(3,4-dimethoxyphenethyl)-7-(3,5-dimethylisoxazol-4-yl)-N-isopropylimidazo[1,2-a]pyridin-3-amine]
loss in CBP inhibitory activity [1]: 49 fold
loss in BRD4 inhibitory activity ([9]; compared to compound 23): 4 fold

SMILES: COc1ccc(CCc2nc3cc(-c4c(C)noc4C)ccn3c2NC(C)C)cc1 [Compound 17, 7-(3,5-dimethylisoxazol-4-yl)-N-isopropyl-2-(4-methoxyphenethyl)imidazo[1,2-a]pyridin-3-amine]
decrease in CBP inhibitory potency ([1]; compared to compound 16): ~3 fold

SMILES: COc1ccc(CCc2nc3cc(-c4c(C)noc4C)ccn3c2NC2CCCCC2)cc1OC [Compound 32]
loss in CBP inhibitory activity [1]: ~ 10 fold

SMILES: Cc1noc(C)c1-c1ccn2c(NC3CCCCC3)c(CCc3ccccc3)nc2c1 [Compound 7, N-cyclohexyl-7-(3,5-dimethylisoxazol-4-yl)-2-phenethylimidazo[1,2-a]pyridin-3-amine]
DSF activity against CBP ([4]; temperature shift): more active
DSF activity against EP300 [11]: more active
DSF activity toward BRD4 [12]: very modest activity

SMILES: COc1ccc(CCc2nc3cc(-c4c(C)noc4C)ccn3c2NC2CCCCC2)cc1 [Compound 16, N-cyclohexyl-7-(3,5-dimethylisoxazol-4-yl)-2-(4-methoxyphenethyl)imidazo[1,2-a]pyridin-3-amine]
DSF selectivity [4]: greater selectivity than the known inhibitor, CBP30
increase in CBP inhibitory potency ([1]; compared to compound 7): 5 fold
